Experiments:
[1] = molecular target: T1, Mitogen-activated protein kinase 13 (Homo sapiens) (UniProt O15264); assay: Inhibition of P38delta assessed as residual activity at 10 uM
T1 sequence (whole entry): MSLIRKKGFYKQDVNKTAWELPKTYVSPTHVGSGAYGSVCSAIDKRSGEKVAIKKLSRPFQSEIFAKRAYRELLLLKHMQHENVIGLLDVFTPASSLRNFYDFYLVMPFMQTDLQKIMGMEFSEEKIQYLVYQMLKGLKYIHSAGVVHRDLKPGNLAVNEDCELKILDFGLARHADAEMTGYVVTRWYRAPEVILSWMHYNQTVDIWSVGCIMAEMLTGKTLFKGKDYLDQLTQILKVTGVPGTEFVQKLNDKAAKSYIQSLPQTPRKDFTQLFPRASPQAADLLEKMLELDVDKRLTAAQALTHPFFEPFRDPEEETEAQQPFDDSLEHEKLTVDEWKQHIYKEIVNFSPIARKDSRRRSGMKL
In short: (§1)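 Panel screen by radioactive kinase assay at a single inhibitor concentration. Score is the percent activity remaining relative to DMSO controls (100%).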

[2] = molecular target: Calcium/calmodulin-dependent protein kinase type 1 (Homo sapiens) (UniProt Q14012); assay: Inhibition of CAMK1 assessed as residual activity at 10 uM
In short: (§2)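 Kinase panel screen run as a radioactive activity assay at single compound concentration. Score reported as percent activity remaining relative to DMSO controls (100%).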

[3] = molecular target: Serine/threonine-protein kinase PAK 6 (Homo sapiens) (UniProt Q9NQU5); assay: Inhibition of PAK6 assessed as residual activity at 10 uM; in short: as §1
[4] = molecular target: Ephrin type-A receptor 2 (Homo sapiens) (UniProt P29317); assay: Inhibition of EPHA2 assessed as residual activity at 10 uM; in short: as §2
[5] = molecular target: T2, Serine/threonine-protein kinase 3 (Homo sapiens) (UniProt Q13188); assay: Inhibition of MST2 assessed as residual activity at 10 uM; in short: as §1
T2 sequence (whole entry): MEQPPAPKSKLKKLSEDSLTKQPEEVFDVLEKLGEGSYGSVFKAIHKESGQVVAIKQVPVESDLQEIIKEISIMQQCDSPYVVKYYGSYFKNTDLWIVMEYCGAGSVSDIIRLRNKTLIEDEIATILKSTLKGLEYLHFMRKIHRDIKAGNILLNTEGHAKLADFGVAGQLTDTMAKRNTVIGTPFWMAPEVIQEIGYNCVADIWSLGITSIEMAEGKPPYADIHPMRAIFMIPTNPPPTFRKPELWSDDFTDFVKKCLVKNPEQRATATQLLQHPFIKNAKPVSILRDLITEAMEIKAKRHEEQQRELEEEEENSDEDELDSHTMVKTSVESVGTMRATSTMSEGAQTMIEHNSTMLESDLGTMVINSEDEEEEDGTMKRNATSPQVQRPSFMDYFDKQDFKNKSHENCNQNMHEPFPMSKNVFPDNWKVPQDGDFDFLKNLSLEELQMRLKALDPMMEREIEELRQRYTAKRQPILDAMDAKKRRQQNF

[6] = molecular target: Serine/threonine-protein kinase pim-1 (Homo sapiens) (UniProt P11309); assay: Inhibition of PIM1 assessed as residual activity at 10 uM; in short: as §1
[7] = molecular target: T3, Aurora kinase A (Homo sapiens) (UniProt O14965); assay: Inhibition of aurora A assessed as residual activity at 10 uM; in short: as §1
T3 sequence (whole entry): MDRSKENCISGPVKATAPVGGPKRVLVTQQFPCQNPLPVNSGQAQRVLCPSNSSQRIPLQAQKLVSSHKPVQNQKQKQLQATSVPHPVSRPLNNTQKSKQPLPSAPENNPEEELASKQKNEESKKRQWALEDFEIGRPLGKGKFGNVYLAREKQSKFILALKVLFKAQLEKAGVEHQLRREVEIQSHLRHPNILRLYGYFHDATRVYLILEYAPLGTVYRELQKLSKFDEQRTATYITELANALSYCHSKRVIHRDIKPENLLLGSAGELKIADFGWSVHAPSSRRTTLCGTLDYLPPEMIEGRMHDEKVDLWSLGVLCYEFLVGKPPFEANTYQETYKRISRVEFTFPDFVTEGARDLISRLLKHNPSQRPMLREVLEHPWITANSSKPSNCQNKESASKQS

[8] = molecular target: Homeodomain-interacting protein kinase 2 (Homo sapiens) (UniProt Q9H2X6); assay: Inhibition of HIPK2 assessed as residual activity at 10 uM; in short: as §2
[9] = molecular target: Ribosomal protein S6 kinase alpha-1 (Homo sapiens) (UniProt Q15418); assay: Inhibition of RSK1 assessed as residual activity at 10 uM; in short: as §1
[10] = molecular target: Tyrosine-protein kinase CSK (Homo sapiens) (UniProt P41240); assay: Inhibition of CSK assessed as residual activity at 10 uM; in short: as §2
[11] = molecular target: Insulin receptor (Homo sapiens) (UniProt P06213); assay: Inhibition of IR assessed as residual activity at 10 uM; in short: as §2
[12] = molecular target: Serine/threonine-protein kinase Chk2 (Homo sapiens) (UniProt O96017); assay: Inhibition of CHK2 assessed as residual activity at 10 uM; in short: as §2
[13] = molecular target: T4, Dual specificity tyrosine-phosphorylation-regulated kinase 3 (Homo sapiens) (UniProt O43781); assay: Inhibition of DYRK3 assessed as residual activity at 10 uM; in short: as §2
T4 sequence (whole entry): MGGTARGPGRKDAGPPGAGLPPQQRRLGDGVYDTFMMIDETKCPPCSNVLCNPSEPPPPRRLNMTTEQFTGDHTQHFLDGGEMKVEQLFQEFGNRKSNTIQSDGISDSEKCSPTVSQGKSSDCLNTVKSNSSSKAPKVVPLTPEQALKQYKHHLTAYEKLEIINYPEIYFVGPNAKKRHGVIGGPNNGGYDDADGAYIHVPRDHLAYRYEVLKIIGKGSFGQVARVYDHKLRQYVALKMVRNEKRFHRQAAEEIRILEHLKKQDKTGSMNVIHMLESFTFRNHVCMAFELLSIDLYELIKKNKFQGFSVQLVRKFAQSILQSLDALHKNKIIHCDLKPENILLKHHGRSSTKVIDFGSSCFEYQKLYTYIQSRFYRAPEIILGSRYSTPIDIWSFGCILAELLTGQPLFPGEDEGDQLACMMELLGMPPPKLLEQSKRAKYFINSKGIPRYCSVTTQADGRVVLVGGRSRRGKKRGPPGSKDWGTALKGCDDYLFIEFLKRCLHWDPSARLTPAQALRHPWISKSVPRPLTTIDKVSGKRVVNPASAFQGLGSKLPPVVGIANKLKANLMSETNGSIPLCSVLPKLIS

[14] = molecular target: Rho-associated protein kinase 2 (Homo sapiens) (UniProt O75116); assay: Inhibition of ROCK2 assessed as residual activity at 10 uM; in short: as §1
[15] = molecular target: MAP kinase-activated protein kinase 2 (Homo sapiens) (UniProt P49137); assay: Inhibition of MAPKAPK2 assessed as residual activity at 10 uM; in short: as §2

Chain of Rho-associated protein kinase 2 (Homo sapiens) (O75116 whole entry, looked up): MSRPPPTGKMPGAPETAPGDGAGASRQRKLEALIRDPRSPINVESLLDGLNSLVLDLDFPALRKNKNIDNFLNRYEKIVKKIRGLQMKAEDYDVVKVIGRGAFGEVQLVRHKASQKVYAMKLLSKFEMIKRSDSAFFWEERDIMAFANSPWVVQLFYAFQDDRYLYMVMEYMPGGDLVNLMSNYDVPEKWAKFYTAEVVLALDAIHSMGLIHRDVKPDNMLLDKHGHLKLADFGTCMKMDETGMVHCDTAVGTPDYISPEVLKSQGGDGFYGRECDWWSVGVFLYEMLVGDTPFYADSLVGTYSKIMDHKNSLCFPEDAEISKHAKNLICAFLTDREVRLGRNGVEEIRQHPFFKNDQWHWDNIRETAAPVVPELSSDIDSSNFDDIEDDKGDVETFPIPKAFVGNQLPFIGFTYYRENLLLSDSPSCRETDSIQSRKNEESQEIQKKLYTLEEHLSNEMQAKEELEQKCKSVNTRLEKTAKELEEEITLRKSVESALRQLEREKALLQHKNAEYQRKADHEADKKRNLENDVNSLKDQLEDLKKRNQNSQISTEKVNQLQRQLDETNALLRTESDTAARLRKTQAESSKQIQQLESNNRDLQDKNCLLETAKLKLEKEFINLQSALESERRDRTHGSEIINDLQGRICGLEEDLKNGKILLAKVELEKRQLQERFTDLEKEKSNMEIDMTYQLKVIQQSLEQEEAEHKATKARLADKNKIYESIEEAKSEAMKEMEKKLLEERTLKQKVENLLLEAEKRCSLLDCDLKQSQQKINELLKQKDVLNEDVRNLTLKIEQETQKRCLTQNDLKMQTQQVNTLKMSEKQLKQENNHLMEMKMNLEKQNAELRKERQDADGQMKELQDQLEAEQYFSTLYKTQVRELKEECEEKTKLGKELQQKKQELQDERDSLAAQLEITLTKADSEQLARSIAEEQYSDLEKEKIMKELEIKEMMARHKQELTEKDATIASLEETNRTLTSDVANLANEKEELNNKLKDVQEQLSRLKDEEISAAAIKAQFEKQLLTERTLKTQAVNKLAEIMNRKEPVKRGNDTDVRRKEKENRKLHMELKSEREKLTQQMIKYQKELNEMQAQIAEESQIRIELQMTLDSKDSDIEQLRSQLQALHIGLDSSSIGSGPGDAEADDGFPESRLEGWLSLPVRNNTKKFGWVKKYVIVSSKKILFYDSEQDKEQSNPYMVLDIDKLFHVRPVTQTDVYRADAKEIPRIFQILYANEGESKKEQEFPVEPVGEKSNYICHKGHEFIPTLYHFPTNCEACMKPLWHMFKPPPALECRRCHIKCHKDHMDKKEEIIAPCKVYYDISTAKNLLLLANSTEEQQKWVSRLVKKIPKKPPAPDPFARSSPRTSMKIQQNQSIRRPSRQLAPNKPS
Chain of Insulin receptor (Homo sapiens) (P06213 28-758 limits assumed): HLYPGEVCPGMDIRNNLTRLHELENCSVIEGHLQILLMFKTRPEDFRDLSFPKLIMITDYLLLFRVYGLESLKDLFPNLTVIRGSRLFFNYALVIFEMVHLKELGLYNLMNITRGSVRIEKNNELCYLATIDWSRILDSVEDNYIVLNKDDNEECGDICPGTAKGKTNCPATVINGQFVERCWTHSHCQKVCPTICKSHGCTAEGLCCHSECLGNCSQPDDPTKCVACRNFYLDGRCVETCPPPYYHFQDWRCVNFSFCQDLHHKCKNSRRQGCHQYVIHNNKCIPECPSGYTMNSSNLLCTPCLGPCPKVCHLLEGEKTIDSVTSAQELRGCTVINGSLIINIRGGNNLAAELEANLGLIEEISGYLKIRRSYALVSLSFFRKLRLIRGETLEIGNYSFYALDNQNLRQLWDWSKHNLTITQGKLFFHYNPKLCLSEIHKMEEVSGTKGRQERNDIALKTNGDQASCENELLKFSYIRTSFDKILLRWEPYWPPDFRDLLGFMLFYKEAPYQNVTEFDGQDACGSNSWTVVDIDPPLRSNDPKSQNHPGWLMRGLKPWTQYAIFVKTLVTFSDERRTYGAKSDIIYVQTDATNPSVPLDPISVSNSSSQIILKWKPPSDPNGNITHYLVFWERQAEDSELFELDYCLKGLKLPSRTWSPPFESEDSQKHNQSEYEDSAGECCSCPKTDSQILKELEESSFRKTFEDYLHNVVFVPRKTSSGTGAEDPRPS
Chain of Insulin receptor (Homo sapiens) (P06213 763-1382 limits assumed): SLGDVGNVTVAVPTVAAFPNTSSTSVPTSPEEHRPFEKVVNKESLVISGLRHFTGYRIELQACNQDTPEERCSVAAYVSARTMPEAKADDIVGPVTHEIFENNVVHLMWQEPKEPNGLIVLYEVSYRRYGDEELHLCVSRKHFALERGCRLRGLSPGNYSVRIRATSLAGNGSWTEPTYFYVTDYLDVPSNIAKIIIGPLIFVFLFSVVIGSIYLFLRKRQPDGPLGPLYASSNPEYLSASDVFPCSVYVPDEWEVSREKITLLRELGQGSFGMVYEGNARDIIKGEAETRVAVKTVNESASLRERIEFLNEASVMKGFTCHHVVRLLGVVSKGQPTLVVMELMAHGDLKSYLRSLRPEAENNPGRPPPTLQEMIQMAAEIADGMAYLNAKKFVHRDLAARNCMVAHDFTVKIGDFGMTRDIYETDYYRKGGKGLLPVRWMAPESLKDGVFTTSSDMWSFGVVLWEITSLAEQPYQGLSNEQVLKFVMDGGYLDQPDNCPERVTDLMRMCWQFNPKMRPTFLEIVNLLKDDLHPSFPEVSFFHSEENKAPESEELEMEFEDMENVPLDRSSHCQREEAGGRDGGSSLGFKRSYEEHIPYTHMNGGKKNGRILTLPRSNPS
Chain of Calcium/calmodulin-dependent protein kinase type 1 (Homo sapiens) (Q14012 whole entry, looked up): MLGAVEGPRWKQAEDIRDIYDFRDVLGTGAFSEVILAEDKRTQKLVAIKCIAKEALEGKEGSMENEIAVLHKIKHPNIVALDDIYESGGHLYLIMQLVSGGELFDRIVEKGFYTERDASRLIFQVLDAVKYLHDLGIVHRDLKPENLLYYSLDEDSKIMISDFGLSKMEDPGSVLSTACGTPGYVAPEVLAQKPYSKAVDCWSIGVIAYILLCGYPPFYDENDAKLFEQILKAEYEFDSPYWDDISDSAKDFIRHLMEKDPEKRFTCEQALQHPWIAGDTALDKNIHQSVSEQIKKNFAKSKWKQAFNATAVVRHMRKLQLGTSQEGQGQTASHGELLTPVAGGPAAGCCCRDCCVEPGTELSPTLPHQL
Chain of Ephrin type-A receptor 2 (Homo sapiens) (P29317 whole entry): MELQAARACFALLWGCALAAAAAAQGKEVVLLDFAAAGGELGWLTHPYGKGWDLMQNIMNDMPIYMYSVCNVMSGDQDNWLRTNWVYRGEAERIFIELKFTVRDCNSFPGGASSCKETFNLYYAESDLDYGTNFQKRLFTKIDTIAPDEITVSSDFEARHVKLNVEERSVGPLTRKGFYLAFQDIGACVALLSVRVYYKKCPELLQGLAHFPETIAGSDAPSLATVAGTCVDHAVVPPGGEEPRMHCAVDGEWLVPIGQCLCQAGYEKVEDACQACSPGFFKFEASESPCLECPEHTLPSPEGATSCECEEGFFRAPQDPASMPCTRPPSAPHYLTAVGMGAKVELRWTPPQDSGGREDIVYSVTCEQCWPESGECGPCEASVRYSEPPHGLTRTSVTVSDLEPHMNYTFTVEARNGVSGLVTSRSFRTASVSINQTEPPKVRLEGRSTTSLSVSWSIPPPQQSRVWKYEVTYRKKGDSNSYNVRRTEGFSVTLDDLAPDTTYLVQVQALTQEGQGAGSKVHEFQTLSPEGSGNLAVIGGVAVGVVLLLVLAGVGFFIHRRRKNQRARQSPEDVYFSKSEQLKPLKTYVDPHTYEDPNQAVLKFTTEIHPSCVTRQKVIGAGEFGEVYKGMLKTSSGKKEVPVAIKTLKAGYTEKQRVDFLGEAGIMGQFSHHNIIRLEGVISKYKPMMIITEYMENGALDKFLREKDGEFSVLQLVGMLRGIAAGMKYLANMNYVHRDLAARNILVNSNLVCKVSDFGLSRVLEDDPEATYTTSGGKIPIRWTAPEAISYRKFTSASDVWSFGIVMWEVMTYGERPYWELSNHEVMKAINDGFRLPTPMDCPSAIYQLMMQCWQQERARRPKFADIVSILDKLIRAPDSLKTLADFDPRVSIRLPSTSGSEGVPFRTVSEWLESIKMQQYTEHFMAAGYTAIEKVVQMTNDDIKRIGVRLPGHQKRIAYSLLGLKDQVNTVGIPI
Chain of Serine/threonine-protein kinase PAK 6 (Homo sapiens) (Q9NQU5 whole entry, looked up): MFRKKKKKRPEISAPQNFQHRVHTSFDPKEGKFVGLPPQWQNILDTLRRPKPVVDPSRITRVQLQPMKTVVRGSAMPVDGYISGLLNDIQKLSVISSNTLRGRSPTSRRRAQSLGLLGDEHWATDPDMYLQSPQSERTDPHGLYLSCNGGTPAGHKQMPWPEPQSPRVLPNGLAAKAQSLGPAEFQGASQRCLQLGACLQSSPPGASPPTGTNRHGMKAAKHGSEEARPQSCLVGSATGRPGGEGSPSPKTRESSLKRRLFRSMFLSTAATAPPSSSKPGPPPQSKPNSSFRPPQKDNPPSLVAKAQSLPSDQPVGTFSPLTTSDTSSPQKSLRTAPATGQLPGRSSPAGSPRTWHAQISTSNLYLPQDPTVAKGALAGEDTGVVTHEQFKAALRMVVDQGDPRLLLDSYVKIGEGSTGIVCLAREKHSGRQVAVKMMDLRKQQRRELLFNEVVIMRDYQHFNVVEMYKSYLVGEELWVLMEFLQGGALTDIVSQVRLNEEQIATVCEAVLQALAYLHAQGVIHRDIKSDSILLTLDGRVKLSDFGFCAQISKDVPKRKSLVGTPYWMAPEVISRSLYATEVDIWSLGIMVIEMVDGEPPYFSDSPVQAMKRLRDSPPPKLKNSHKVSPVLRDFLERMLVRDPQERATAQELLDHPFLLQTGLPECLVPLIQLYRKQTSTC

Activity [1]	Activity [2]	Activity [3]	Activity [4]	Activity [5]	Activity [6]	Activity [7]	Activity [8]	Activity [9]	Activity [10]	Activity [11]	Activity [12]	Activity [13]	Activity [14]	Activity [15]	Structure (SMILES)
94%	15%	100%	84%	99%	68%	94%	93%	84%	89%	93%	56%	73%	100%	100%	CN(C)CCCC(=O)Nc1ccc2c(C#N)cnc(Nc3cccc(Br)c3)c2c1
86%	25%	100%	73%	82%	73%	79%	95%	79%	85%	77%	51%	75%	100%	97%	CN(C)C/C=C/C(=O)Nc1ccc2c(C#N)cnc(Nc3cccc(Br)c3)c2c1
77%	14%	87%	87%	86%	73%	80%	88%	84%	81%	95%	53%	81%	100%	100%	CN1CCN(CCC(=O)Nc2ccc3c(C#N)cnc(Nc4cccc(Br)c4)c3c2)CC1
